Results reported in PMC3625964 (Journal of medicinal chemistry, 2013).
Marks after values point to notes of the source that are not given here.

Tests used:
human factor XIa [1] = target: T1, human factor XIa (Homo sapiens, UniProt P03951); test: Direct inhibition of FXIa, chromogenic substrate; assay type: biochemical
FXIa-DEGR = FXIa-DEGR (Homo sapiens, UniProt P03951); test: Fluorescence titration of active site labeled FXIa; assay type: binding; settings: 250 nM FXIa-DEGR, pH 7.4, 37 °C; for ΔFMAX: 547 nm
FXIa-DEGR, sequence (P03951 388-625 limits assumed): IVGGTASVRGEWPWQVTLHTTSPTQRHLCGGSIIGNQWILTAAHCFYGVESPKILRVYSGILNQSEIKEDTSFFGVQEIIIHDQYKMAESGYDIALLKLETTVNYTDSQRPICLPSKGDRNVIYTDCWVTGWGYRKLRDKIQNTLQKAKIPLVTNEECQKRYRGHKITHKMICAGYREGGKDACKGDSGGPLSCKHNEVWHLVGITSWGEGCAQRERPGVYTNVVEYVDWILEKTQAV
FXIa-DEGR, sequence (P03951 19-387 partner limits assumed): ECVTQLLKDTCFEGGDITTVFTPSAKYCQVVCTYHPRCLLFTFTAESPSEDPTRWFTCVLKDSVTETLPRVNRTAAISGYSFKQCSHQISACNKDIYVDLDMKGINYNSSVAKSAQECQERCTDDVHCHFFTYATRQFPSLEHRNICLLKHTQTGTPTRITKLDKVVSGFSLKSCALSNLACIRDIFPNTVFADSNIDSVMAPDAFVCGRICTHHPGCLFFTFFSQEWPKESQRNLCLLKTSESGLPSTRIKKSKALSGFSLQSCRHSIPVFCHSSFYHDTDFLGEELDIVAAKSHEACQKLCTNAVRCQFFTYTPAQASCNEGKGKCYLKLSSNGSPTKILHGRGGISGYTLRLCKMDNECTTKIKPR
Summary of the method: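 Plasma-derived human FXIa with a dansyl active-site label (FXIa-DEGR, 250 nM) in 50 mM Tris-HCl pH 7.4, 150 mM NaCl, 0.1% PEG8000 at 37 °C was titrated with aliquots of test compound in the same buffer. Emission at 547 nm (excitation 345 nm) was tracked. Hill-equation fits gave KD,app, n and ΔFMAX. At least two runs were done.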

human plasma [2] = test: Activated partial thromboplastin time; assay type: biochemical
Summary of the method: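 Citrated pooled normal human plasma was mixed with test compound and prewarmed APTT reagent (0.2% ellagic acid) and incubated 4 min at 37 °C. Clotting was started with prewarmed 25 mM CaCl2, and clot time was read on a fibrometer. Runs were in duplicate. A quadratic trend line of clot time versus concentration gave the concentration doubling clotting time.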

human plasma [3] = test: Prothrombin time; assay type: biochemical
Summary of the method: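 One-stage recalcification assay. Test compound was brought up in citrated pooled normal human plasma and held 30 s at 37 °C. Prewarmed reconstituted thromboplastin-D was added, and clot time was read on a fibrometer. Runs were in duplicate and the mean of two is reported. A quadratic trend line gave the concentration needed to double clotting time.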

human factor XIa [4] = target: T1, human factor XIa; test: Michaelis-Menten kinetics of S2366 hydrolysis by FXIa in presence of 14S; assay type: biochemical
FXIa-CD = FXIa-CD (Homo sapiens, UniProt P03951, C500S); test: Inhibition of recombinant wild type FXIa catalytic domain; assay type: biochemical; settings: catalytic domain alone
FXIa-CD, sequence (P03951 388-625 C500S): as the sequence (P03951 388-625 limits assumed) above, with C113S counted along it
Summary of the method: (§1)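 Human FXI cDNA with Cys362Ser/Cys482Ser, so the catalytic domain separates from the heavy chain, carried alanine substitutions at 170-helix residues (single or combined). It was stably expressed in HEK-293 with serum-free medium and purified on anti-FXI 1G5.12 affinity. It was activated with 5 μg/ml FXIIa at 37 °C, and the catalytic domain was isolated on 1G5.12. Dose-response used S2366 hydrolysis in 50 mM Tris-HCl pH 7.4, 150 mM NaCl, 0.1% PEG8000, 0.02% Tween80 at 37 °C, with logistic fits.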

[5] = test system: Lys529Ala,Arg530Ala,Arg532Ala FXIa-CD; test: Inhibition of FXIa-CD triple mutant; assay type: biochemical, human; settings: Arg532Ala vs FXIa-CD
Summary of the method: as §1

Lys535Ala FXIa-CD = Lys535Ala FXIa-CD (Homo sapiens, UniProt P03951, C500S/K553A); test: Inhibition of Lys535Ala FXIa-CD mutant; assay type: biochemical
Lys535Ala FXIa-CD, sequence (P03951 388-625 C500S/K553A): as the sequence (P03951 388-625 limits assumed) above, with C113S, K166A counted along it
Summary of the method: as §1

Lys539Ala FXIa-CD = Lys539Ala FXIa-CD (Homo sapiens, UniProt P03951, C500S/K557A); test: Inhibition of Lys539Ala FXIa-CD mutant; assay type: biochemical
Lys539Ala FXIa-CD, sequence (P03951 388-625 C500S/K557A): as the sequence (P03951 388-625 limits assumed) above, with C113S, K170A counted along it
Summary of the method: as §1

[6] = target: FXIa–CD containing Lys529Ala,Arg530Ala,Arg532Ala triple mutations (Homo sapiens, UniProt P03951, C500S/K547A/R548A/R550A); test: Polybrene competition, S2366 hydrolysis, FXIa-CD triple mutant; assay type: biochemical; settings: 30 μM polybrene
FXIa–CD containing Lys529Ala,Arg530Ala,Arg532Ala triple mutations, sequence (P03951 388-625 C500S/K547A/R548A/R550A): as the sequence (P03951 388-625 limits assumed) above, with C113S, K160A, R161A, R163A counted along it
Summary of the method: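 Recombinant FXIa catalytic domain bearing Lys529Ala/Arg530Ala/Arg532Ala (HEK-293 expressed, affinity purified, FXIIa-activated) was tested alongside full-length FXIa and wild-type catalytic domain. Proteolytic activity was measured by S2366 hydrolysis in the presence of 30 μM polybrene and 3 μM test compound.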

T1 sequence (P03951 388-625 limits assumed): as the sequence (P03951 388-625 limits assumed) above
T1 sequence (P03951 19-387 partner limits assumed): as the sequence (P03951 19-387 partner limits assumed) above

Structure (SMILES)	Hill coefficient n (FXIa-DEGR)	ΔFMAX (FXIa-DEGR)	prolongation of APTT (human plasma [2])	activity in the PT assay (human plasma [3]; human plasma)	also measured
O=c1c2ccccc2nc(-c2ccc(OS(=O)(=O)O)cc2)n1Cc1cn(CCn2cc(Cn3c(-c4ccc(OS(=O)(=O)O)cc4)nc4ccccc4c3=O)nn2)nn1 [Inhibitor 28S]					IC50 (human factor XIa [1]): < 100 µM; fold less potent than 15S (human factor XIa [1]; versus 15S): approximately 6 fold
CC(=O)Oc1cccc(-c2nc3ccccc3c(=O)n2Cc2cn(CCCCn3c(-c4cccc(OS(=O)(=O)O)c4)nc4ccccc4c3=O)nn2)c1 [Inhibitor 7S]					inhibition of factor XIa (in words) (human factor XIa [1]; pH 7.4, 37 °C): inactive
O=c1c2ccccc2nc(-c2ccc(OS(=O)(=O)O)cc2)n1CCCCCCn1cc(Cn2c(-c3ccc(OS(=O)(=O)O)cc3)nc3ccccc3c2=O)nn1 [Inhibitor 16S]	6.4 ± 2.0	90 ± 3%	dose-dependent prolongation	much less active	2 × PT (concentration to double clotting time) (human plasma [3]; citrated human plasma): >2000 µM; inhibition of FXIa-CD compared with wild-type enzyme (FXIa-CD): as potently as the wild-type enzyme; reduction in potency [5]: approximately 5 fold; change in IC50 from wild-type FXIa-CD (Lys535Ala FXIa-CD): no change in IC50; change in IC50 from wild-type FXIa-CD (Lys539Ala FXIa-CD): no change in IC50; loss in inhibition by addition of polybrene [6]: 1.45 fold

Further lines, with some results ahead:

Hill coefficient n (FXIa-DEGR)	ΔFMAX (FXIa-DEGR)	Structure (SMILES)	prolongation of APTT (human plasma [2])	activity in the PT assay (human plasma [3]; human plasma)	also measured
7.9 ± 1.9	66 ± 2 ^b %	O=c1c2ccccc2nc(-c2ccc(OS(=O)(=O)O)cc2)n1CCCCn1cc(Cn2c(-c3ccc(OS(=O)(=O)O)cc3)nc3ccccc3c2=O)nn1 [Inhibitor 13S]	dose-dependent prolongation	reasonable dose-dependent prolongation of clotting time	2-fold increase in PT (concentration) (human plasma [3]; human plasma, calculated from trend line): about 1.12 mM
9.0 ± 1.1	57 ± 2%	O=c1c2ccccc2nc(-c2cccc(OS(=O)(=O)O)c2)n1CCCCn1cc(Cn2c(-c3ccc(OS(=O)(=O)O)cc3)nc3ccccc3c2=O)nn1 [Inhibitor 14S]			mechanism of factor XIa inhibition (human factor XIa [4]): non-competitive; VMAX of substrate hydrolysis (human factor XIa [4]; 135 μM 14S, pH 7.4, 37 °C): 5.1±0.5 mAU/min
6.8 ± 2.7	72 ± 2%	O=c1c2ccccc2nc(-c2ccc(OS(=O)(=O)O)cc2)n1CCCCCn1cc(Cn2c(-c3ccc(OS(=O)(=O)O)cc3)nc3ccccc3c2=O)nn1 [Inhibitor 15S]	dose-dependent prolongation	much less active	
